Data reported in ChEMBL document CHEMBL3612066, “Design, Synthesis, and Biological Evaluation of Pyrazolo[1,5-a]pyridine-3-carboxamides as Novel Antitubercular Agents” (ACS Med Chem Lett, 2015).
In brackets after ≈: the same amount, converted by molar mass.

How the values were obtained:
Vero = assay: Cytotoxicity against African green monkey Vero cells after 72 hrs by CCK8 assay; assay type: cell-based; details: Chlorocebus sabaeus
In short: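 VERO African green monkey kidney cells; growth inhibition read by CCK-8 assay and reported as IC50. Values are means of two or more independent experiments, with variation <20%.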

[1] = tested on: Mycobacterium tuberculosis; assay: Antitubercular activity against fluorescent reporter strain of Mycobacterium tuberculosis H37Rv after 5 days by fluorescence assay; assay type: functional, organism-based; details: 120 h
In short: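 A fluorescent reporter strain of Mtb H37Rv was grown in liquid medium under aerobic conditions, and growth was read by fluorescence. MIC, IC50 and IC90 were determined.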

[2] = tested on: Mycobacterium tuberculosis; assay: Antitubercular activity against Mycobacterium tuberculosis H37Rv after 7 days by microplate alamar blue assay; assay type: functional; details: 168 h
In short: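 MIC against Mtb H37Rv by microplate alamar blue assay (MABA); MIC values interpolated by curve fitting.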

[3] = tested on: Mycobacterium tuberculosis; assay: Antitubercular activity against Mycobacterium tuberculosis H37Ra after 7 days by microplate alamar blue assay; assay type: functional; details: 168 h
Mus musculus = assay: Toxicity in autoluminescent Mycobacterium tuberculosis H37Ra infected noninvasive BALB/c mouse assessed as mortality at 4 to 100 mg/kg, po qd for 6 days; assay type: organism-based; details: in vivo, 144 h
In short: (§1)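 Mice were infected intravenously with log-phase, marker-free autoluminescent Mtb H37Ra at 2 × 10^6 CFU per mouse. They were then dosed by oral gavage once daily for 6 consecutive days at 4, 20 or 100 mg/kg/day, with CMC-Na as vehicle. Bioluminescence (RLU) was read in the same live, anesthetized mice every other day and expressed as the RLUdayn/RLUday0 ratio. Mortality was monitored during treatment.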

[4] = tested on: Mycobacterium tuberculosis; assay: Antitubercular activity against autoluminescent Mycobacterium tuberculosis H37Ra infected in noninvasive BALB/c mouse assessed as bioluminescence intensity by measuring relative light unit at 100 mg/kg, po qd for 6 days; assay type: functional; in short: as §1
[5] = tested on: Mycobacterium tuberculosis; assay: Antitubercular activity against autoluminescent Mycobacterium tuberculosis H37Ra infected in noninvasive BALB/c mouse assessed as bactericidal activity by measuring reduction in relative light unit at 100 mg/kg, po qd for 2 days relative to control; assay type: functional; in short: as §1
[6] = tested on: Mycobacterium tuberculosis; assay: Antitubercular activity against autoluminescent Mycobacterium tuberculosis H37Ra infected in po dosed noninvasive BALB/c mouse assessed as bioluminescence intensity by measuring relative light unit administered qd for 6 days; assay type: functional, organism-based; in short: as §1
[7] = tested on: Mycobacterium tuberculosis; assay: Antitubercular activity against autoluminescent Mycobacterium tuberculosis H37Ra infected in noninvasive BALB/c mouse assessed as bioluminescence intensity by measuring relative light unit at 20 mg/kg, po qd for 6 days; assay type: functional; in short: as §1
[8] = tested on: Mycobacterium tuberculosis; assay: Antitubercular activity against autoluminescent Mycobacterium tuberculosis H37Ra infected in noninvasive BALB/c mouse assessed as bactericidal activity by measuring reduction in relative light unit at 100 mg/kg, po qd for 4 days relative to control; assay type: functional
[9] = tested on: Mycobacterium tuberculosis; assay: Antitubercular activity against autoluminescent Mycobacterium tuberculosis H37Ra infected in noninvasive BALB/c mouse assessed as bioluminescence intensity by measuring relative light unit at 4 mg/kg, po qd for 6 days; assay type: functional; in short: as §1
[10] = tested on: Mycobacterium tuberculosis; assay: Antitubercular activity against autoluminescent Mycobacterium tuberculosis H37Ra infected in noninvasive BALB/c mouse assessed as bactericidal activity by measuring reduction in relative light unit at 100 mg/kg, po qd for 6 days relative to control; assay type: functional; in short: as §1

Compound	IC50 (Vero)	MIC [2]	MIC [3]	other results
Cc1ccn2nc(C)c(C(=O)NCc3ccc(N4CCN(c5ccc(F)cc5)CC4)cc3)c2c1	> 100000 nM	0.0131 µM (≈ 0.00599 µg/mL)	0.0066 µM (≈ 0.00302 µg/mL)	IC50 [1]: 2.5 nM; IC90 [1]: 6.5 nM; MIC [1]: 0.0063 µM (≈ 0.00288 µg/mL)
COc1ccn2nc(C)c(C(=O)NCc3ccc(N4CCC(c5ccc(OC(F)(F)F)cc5)CC4)cc3)c2c1	> 100000 nM	0.0111 µM (≈ 0.00598 µg/mL)	0.0056 µM (≈ 0.00302 µg/mL)	Activity (Mus musculus): Non-toxic; IC50 [1]: 2.5 nM; IC90 [1]: 5.7 nM; MIC [1]: 0.0056 µM (≈ 0.00302 µg/mL); RLU [4]: 0.15; RLU [5]: 3.6; Activity [6]: Dose-dependent effect; RLU [7]: 0.19; RLU [8]: 5; RLU [9]: 0.4; RLU [10]: 6.5
Cc1ccn2nc(C)c(C(=O)NCc3ccc(C(F)(F)F)cc3)c2c1	> 100000 nM	0.0691 µM (≈ 0.024 µg/mL)	0.288 µM (≈ 0.1 µg/mL)	
Cc1ccn2nc(C)c(C(=O)NCc3ccc(N4CCCCC4)cc3)c2c1	> 100000 nM	0.0166 µM (≈ 0.00602 µg/mL)	0.0276 µM (≈ 0.01 µg/mL)	
NNC(=O)c1ccncc1 [ISONIAZID]		2.99 µM (≈ 0.41 µg/mL)	0.729 µM (≈ 0.1 µg/mL)	
Cc1nn2ccc(C(C)C)cc2c1C(=O)NCc1ccc(N2CCC(c3ccc(OC(F)(F)F)cc3)CC2)cc1		0.0472 µM (≈ 0.026 µg/mL)	1.82 µM (≈ 1 µg/mL)	
Cc1ccn2nc(C)c(C(=O)NCc3ccc(N4CCC(c5ccc(OC(F)(F)F)cc5)CC4)cc3)c2c1	> 100000 nM	0.0077 µM (≈ 0.00402 µg/mL)	0.0057 µM (≈ 0.00298 µg/mL)	IC50 [1]: 5.1 nM; IC90 [1]: 12 nM; MIC [1]: 0.011 µM (≈ 0.00575 µg/mL)
CCc1ccn2nc(C)c(C(=O)NCc3ccc(N4CCC(c5ccc(OC(F)(F)F)cc5)CC4)cc3)c2c1	> 100000 nM	0.0112 µM (≈ 0.00601 µg/mL)	0.0186 µM (≈ 0.00998 µg/mL)	
Cc1nn2cccc(C)c2c1C(=O)NCc1ccc(N2CCC(c3ccc(OC(F)(F)F)cc3)CC2)cc1		1.15 µM (≈ 0.6 µg/mL)	> 19.1 µM	
Cc1nn2ccc(C(C)(C)C)cc2c1C(=O)NCc1ccc(N2CCC(c3ccc(OC(F)(F)F)cc3)CC2)cc1		> 1.77 µM	> 17.7 µM	
O=C(NCc1ccc(N2CCC(c3ccc(OC(F)(F)F)cc3)CC2)cc1)c1cnn2ccc(Cl)cc12		0.359 µM (≈ 0.19 µg/mL)	18.9 µM (≈ 10 µg/mL)	
Cc1ccn2nc(C)c(C(=O)NCc3ccc(N4CCC(C(F)(F)F)CC4)cc3)c2c1	> 100000 nM	0.0139 µM (≈ 0.00598 µg/mL)	0.0023 µM (≈ 0.00099 µg/mL)	
CCc1nc2ccc(Cl)cn2c1C(=O)NCc1ccc(N2CCC(c3ccc(OC(F)(F)F)cc3)CC2)cc1 [TELACEBEC]	> 100000 nM	0.0108 µM (≈ 0.00602 µg/mL)	0.0054 µM (≈ 0.00301 µg/mL)	
CO[C@H]1/C=C/O[C@@]2(C)Oc3c(C)c(O)c4c(O)c(c(/C=N/N5CCN(C)CC5)c(O)c4c3C2=O)NC(=O)/C(C)=C\C=C\[C@H](C)[C@H](O)[C@@H](C)[C@@H](O)[C@@H](C)[C@H](OC(C)=O)[C@@H]1C [RIFAMPIN]		0.0364 µM (≈ 0.03 µg/mL)	0.00364 µM (≈ 0.003 µg/mL)	IC50 [1]: 4.1 nM; IC90 [1]: 6.9 nM; MIC [1]: 0.0065 µM (≈ 0.00535 µg/mL)
Cc1nn2ccc(C(F)(F)F)cc2c1C(=O)NCc1ccc(N2CCC(c3ccc(OC(F)(F)F)cc3)CC2)cc1	> 100000 nM	0.052 µM (≈ 0.03 µg/mL)	1.73 µM (≈ 1 µg/mL)	
Cc1nn2ccc(-c3ccccc3)cc2c1C(=O)NCc1ccc(N2CCC(c3ccc(OC(F)(F)F)cc3)CC2)cc1		0.479 µM (≈ 0.28 µg/mL)	> 17.1 µM	
Cc1ccc2c(C(=O)NCc3ccc(N4CCC(c5ccc(OC(F)(F)F)cc5)CC4)cc3)c(C)nn2c1	> 100000 nM	0.0134 µM (≈ 0.007 µg/mL)	0.574 µM (≈ 0.3 µg/mL)	
Cc1nn2ccccc2c1C(=O)NCc1ccc(N2CCC(c3ccc(OC(F)(F)F)cc3)CC2)cc1	> 100000 nM	0.0098 µM (≈ 0.00498 µg/mL)	0.59 µM (≈ 0.3 µg/mL)	
O=C(NCc1ccc(N2CCC(c3ccc(OC(F)(F)F)cc3)CC2)cc1)c1c(C2CC2)nn2ccc(Cl)cc12	> 100000 nM	0.0176 µM (≈ 0.01 µg/mL)	0.176 µM (≈ 0.1 µg/mL)	
Cc1ccn2nc(C)c(C(=O)NCc3ccc(-c4ccc(OC(F)(F)F)cc4)cc3)c2c1	50700 nM	0.0137 µM (≈ 0.00602 µg/mL)	0.0068 µM (≈ 0.00299 µg/mL)	
Cc1nn2ccc(Cl)cc2c1C(=O)NCc1ccc(N2CCC(c3ccc(OC(F)(F)F)cc3)CC2)cc1	> 100000 nM	0.0074 µM (≈ 0.00402 µg/mL)	0.0184 µM (≈ 0.00999 µg/mL)	
O=C(NCc1ccc(N2CCC(c3ccc(OC(F)(F)F)cc3)CC2)cc1)c1c(-c2ccccc2)nn2ccc(Cl)cc12		1.55 µM (≈ 0.936 µg/mL)	> 16.5 µM	
Cc1nn2c(C)cccc2c1C(=O)NCc1ccc(N2CCC(c3ccc(OC(F)(F)F)cc3)CC2)cc1		0.115 µM (≈ 0.06 µg/mL)	5.74 µM (≈ 3 µg/mL)	
Cc1ccn2nc(C)c(C(=O)NCc3ccc(N(C)C)cc3)c2c1	> 100000 nM	0.0868 µM (≈ 0.028 µg/mL)	0.31 µM (≈ 0.1 µg/mL)	
CCc1nn2ccc(Cl)cc2c1C(=O)NCc1ccc(N2CCC(c3ccc(OC(F)(F)F)cc3)CC2)cc1	> 100000 nM	0.0108 µM (≈ 0.00602 µg/mL)	0.0538 µM (≈ 0.03 µg/mL)	IC50 [1]: 31.3 nM; IC90 [1]: 150 nM; MIC [1]: 0.129 µM (≈ 0.0719 µg/mL)
